Measured values: ChEMBL document CHEMBL1949632, “Discovery of potent and liver-selective stearoyl-CoA desaturase (SCD) inhibitors in an acyclic linker series” (Bioorg Med Chem Lett, 2012)

How the values were obtained:
Acyl-CoA desaturase 1 [1] = target: T1, Acyl-CoA desaturase 1 (Rattus norvegicus, UniProt P07308); assay: Inhibition of rat liver microsome SCD1
T1 sequence (P07308 whole entry): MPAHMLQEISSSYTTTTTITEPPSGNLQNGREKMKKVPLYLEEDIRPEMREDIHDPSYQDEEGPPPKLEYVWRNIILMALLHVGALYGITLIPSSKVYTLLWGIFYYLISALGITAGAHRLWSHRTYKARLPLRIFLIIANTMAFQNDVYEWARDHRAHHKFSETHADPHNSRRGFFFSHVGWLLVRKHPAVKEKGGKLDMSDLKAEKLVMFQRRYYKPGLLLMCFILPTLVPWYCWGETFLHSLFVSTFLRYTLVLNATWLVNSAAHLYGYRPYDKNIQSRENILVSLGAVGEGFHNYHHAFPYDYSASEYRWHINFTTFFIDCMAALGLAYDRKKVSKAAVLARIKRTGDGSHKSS
Method in brief: (§1)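 IC50s are the average of at least two independent titrations.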

Stearoyl-CoA desaturase [2] = target: T2, Stearoyl-CoA desaturase (Homo sapiens, UniProt O00767); assay: Inhibition of SCD1 in OATP-deficient human HepG2 cells by whole cell assay; assay type: cell-based
T2 sequence (O00767 whole entry): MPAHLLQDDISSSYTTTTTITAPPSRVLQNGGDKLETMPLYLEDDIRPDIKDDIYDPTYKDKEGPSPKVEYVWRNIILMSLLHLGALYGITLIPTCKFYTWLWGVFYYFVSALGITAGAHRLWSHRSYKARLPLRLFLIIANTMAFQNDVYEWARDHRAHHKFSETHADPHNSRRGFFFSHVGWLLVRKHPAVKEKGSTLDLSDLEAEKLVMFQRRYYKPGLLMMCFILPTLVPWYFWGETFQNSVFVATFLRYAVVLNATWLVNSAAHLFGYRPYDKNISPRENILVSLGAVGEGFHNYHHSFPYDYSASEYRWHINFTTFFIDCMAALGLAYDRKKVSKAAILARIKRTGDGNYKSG

[3] = target: Acyl-CoA desaturase 1 (Mus musculus) (UniProt P13516); assay: Inhibition of SCD1 in mouse SCD1 enzyme assay
[4] = AUC (0 to 6 hrs) in C57BL/6 mouse at 10 mg/kg, po; assay type: ADME, organism-based, C57BL6; parameters: time < 6 hr, dose 10 mg/kg, route oral; conditions: plasma
Method in brief: (§2)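 C57BL6 mice dosed orally at 10 mg/kg in 0.5% methocel; plasma PK followed over 0–6 h, giving oral bioavailability (F) and AUC0–6h.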

[5] = Drug uptake in mouse liver at 10 mg/kg, po after 6 hrs; assay type: ADME, organism-based; parameters: dose 10 mg/kg, route oral; conditions: read-out: Drug uptake
Method in brief: (§3)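 Tissue distribution study. Mice (n = 2) given 10 mg/kg orally; liver, plasma, shaved skin and Harderian gland concentrations measured 6 h post dose.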

[6] = Oral bioavailability in C57BL/6 mouse at 10 mg/kg; assay type: ADME, organism-based, C57BL6; conditions: in vivo; method in brief: as §2
Acyl-CoA desaturase 1 [7] = target: T1, Acyl-CoA desaturase 1; assay: Inhibition of SCD1 in rat hepatocytes expressing OATP; assay type: cell-based, Hepatocyte; method in brief: as §1
[8] = Stability in mouse hepatocytes assessed as compound remaining after 2 hrs; assay type: ADME, cell-based, Hepatocyte; conditions: read-out: Stability
Method in brief: (§4)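 Fresh mouse or rat hepatocytes, 2 million cells/mL in Krebs-Henseleit buffer, incubated at 37 °C for 2 h under 95% O2/5% CO2. Parent compound remaining measured.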

[9] = Stability in rat hepatocytes assessed as compound remaining after 2 hrs; assay type: ADME, cell-based, Hepatocyte; conditions: read-out: Stability; method in brief: as §4
[10] = target: Acyl-CoA (8-3)-desaturase (Homo sapiens, UniProt O60427); assay: Inhibition of delta-5 desaturase expressed in HepG2 cells; assay type: cell-based
Acyl-CoA (8-3)-desaturase, sequence (O60427 whole entry): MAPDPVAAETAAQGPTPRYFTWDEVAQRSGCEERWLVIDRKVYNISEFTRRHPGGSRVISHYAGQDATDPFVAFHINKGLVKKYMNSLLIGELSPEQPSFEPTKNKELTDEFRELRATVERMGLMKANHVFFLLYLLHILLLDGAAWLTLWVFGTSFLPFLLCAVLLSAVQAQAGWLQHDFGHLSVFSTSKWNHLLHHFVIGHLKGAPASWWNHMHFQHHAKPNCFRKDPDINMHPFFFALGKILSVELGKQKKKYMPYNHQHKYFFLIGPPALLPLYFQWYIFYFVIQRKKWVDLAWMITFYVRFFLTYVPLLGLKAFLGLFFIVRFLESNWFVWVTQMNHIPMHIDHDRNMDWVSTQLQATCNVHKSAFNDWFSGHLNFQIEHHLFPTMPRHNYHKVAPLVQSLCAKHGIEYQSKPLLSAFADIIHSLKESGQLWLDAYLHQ

Mus musculus [11] = assay: Inhibition of SCD1 in mouse liver assessed as reduction in conversion of [14C]stearic acid to [14C]oleic acid at 60 mg/kg, po measured after 3 hrs; assay type: functional
Method in brief: (§5)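 Mouse liver pharmacodynamic model. Mice (n = 5) on high-carbohydrate diet, dosed orally; [1-14C]-stearic acid tracer given intravenously. Liver lipid 14C-oleic/14C-stearic ratio (SCD activity index) and liver drug concentration determined 3 h post dose. % inhibition is relative to vehicle-treated animals.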

Acyl-CoA 6-desaturase = target: T3, Acyl-CoA 6-desaturase (Homo sapiens, UniProt O95864); assay: Inhibition of delta-6 desaturase expressed in HepG2 cells; assay type: cell-based
T3 sequence (O95864 whole entry): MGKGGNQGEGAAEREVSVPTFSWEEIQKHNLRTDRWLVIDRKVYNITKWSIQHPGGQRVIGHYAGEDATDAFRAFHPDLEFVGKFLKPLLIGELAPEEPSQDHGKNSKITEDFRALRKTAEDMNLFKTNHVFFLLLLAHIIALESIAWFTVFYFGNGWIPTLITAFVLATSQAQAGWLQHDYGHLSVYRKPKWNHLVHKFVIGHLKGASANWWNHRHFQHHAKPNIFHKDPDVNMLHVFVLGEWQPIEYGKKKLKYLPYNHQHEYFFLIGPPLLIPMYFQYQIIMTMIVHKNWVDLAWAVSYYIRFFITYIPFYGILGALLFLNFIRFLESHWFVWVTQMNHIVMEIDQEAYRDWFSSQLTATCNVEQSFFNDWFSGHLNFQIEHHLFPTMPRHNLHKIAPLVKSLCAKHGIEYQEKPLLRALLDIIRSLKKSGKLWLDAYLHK

[12] = Drug uptake in mouse liver at 60 mg/kg, po measured after 3 hrs; assay type: ADME, organism-based; parameters: dose 60 mg/kg, route oral; conditions: read-out: Drug uptake; method in brief: as §5
Stearoyl-CoA desaturase [13] = target: T2, Stearoyl-CoA desaturase; assay: Inhibition of human SCD1
[14] = Drug uptake in mouse plasma at 10 mg/kg, po after 6 hrs; assay type: ADME, organism-based; parameters: dose 10 mg/kg, route oral; method in brief: as §3
Mus musculus [15] = assay: Inhibition of SCD1 in mouse liver assessed as reduction in conversion of [14C]stearic acid to [14C]oleic acid at 2 mg/kg, po measured after 3 hrs; assay type: functional; method in brief: as §5
[16] = Drug uptake in mouse harderian glands at 10 mg/kg, po after 6 hrs; assay type: ADME, organism-based, Harderian gland; parameters: dose 10 mg/kg, route oral; conditions: read-out: Drug uptake; method in brief: as §3
Mus musculus [17] = assay: Inhibition of SCD1 in mouse liver assessed as reduction in conversion of [14C]stearic acid to [14C]oleic acid after at 10 mg/kg, po after 3 hrs; assay type: functional; method in brief: as §5
[18] = Drug uptake in mouse liver at 10 mg/kg, po after 3 hrs; assay type: ADME, organism-based; parameters: dose 10 mg/kg, route oral; conditions: read-out: Drug uptake; method in brief: as §5
[19] = Drug uptake in mouse shaved skin at 10 mg/kg, po after 6 hrs; assay type: ADME, organism-based, Zone of skin; parameters: dose 10 mg/kg, route oral; conditions: read-out: Drug uptake; method in brief: as §3
[20] = Drug uptake in mouse liver at 2 mg/kg, po measured after 3 hrs; assay type: ADME, organism-based; parameters: dose 2 mg/kg, route oral; conditions: read-out: Drug uptake; method in brief: as §5
Mus musculus [21] = assay: Inhibition of SCD1 in mouse liver assessed as reduction in conversion of [14C]stearic acid to [14C]oleic acid after at 0.4 mg/kg, po after 3 hrs; assay type: functional; method in brief: as §5
[22] = Drug uptake in mouse liver at 0.4 mg/kg, po after 3 hrs; assay type: ADME, organism-based; parameters: dose 0.4 mg/kg, route oral; conditions: read-out: Drug uptake; method in brief: as §5

Row | SMILES | IC50 (Acyl-CoA desaturase 1 [1]) [nM] | IC50 (Stearoyl-CoA desaturase [2]) [nM] | concentration at 6 h [5] [nM] | IC50 (Acyl-CoA desaturase 1 [7]) [nM] | concentration at 6 h [14] [nM] | inhibition in vivo at 2 mg/kg (Mus musculus [15]) [%] | concentration at 6 h [16] [nM] | concentration at 6 h [19] [nM] | concentration at 3 h [20] [nM] | also measured
1 | O=C(O)Cn1nnc(-c2cc(OCCOc3cc(F)ccc3Br)no2)n1 | 226 | > 40000 | – | – | – | – | – | – | – | –
2 | O=C(O)Cn1nnc(-c2cc(OCCCOc3cc(F)ccc3Br)no2)n1 | 13 | 7740 | 230 | 213 | – | – | – | – | – | IC50 [3]: 10 nM; AUC(0-t) at 6 h [4]: 1 µM·h; bioavailability [6]: 10%; remaining at 2 h [8]: 75%; remaining at 2 h [9]: 55%; IC50 [10]: > 20000 nM; inhibition in vivo at 60 mg/kg (Mus musculus [11]): 85%; IC50 (Acyl-CoA 6-desaturase): > 20000 nM; concentration at 3 h [12]: 7800 nM; IC50 (Stearoyl-CoA desaturase [13]): 41 nM
3 | O=C(O)Cn1nnc(-c2cc(OCCCCOc3cc(F)ccc3Br)no2)n1 | 248 | > 40000 | – | – | – | – | – | – | – | –
4 | O=C(O)Cn1nnc(-c2cc(OCCOCc3cc(F)ccc3Br)no2)n1 | 305 | > 100000 | – | – | – | – | – | – | – | –
5 | O=C(O)Cn1nnc(-c2nnc(OCCCOc3cc(F)ccc3Br)s2)n1 | 26 | > 60000 | – | – | – | – | – | – | – | –
6 | O=C(O)Cn1nnc(-c2cnc(OCCCOc3cc(F)ccc3Br)s2)n1 | 5 | 3870 | 8070 | 176 | 1080 | 49 | 590 | 240 | 7600 | AUC(0-t) at 6 h [4]: 11.4 µM·h; bioavailability [6]: 32%; remaining at 2 h [9]: 94%; inhibition in vivo at 10 mg/kg (Mus musculus [17]): 79%; concentration at 3 h [18]: 28600 nM
7 | O=C(O)Cn1nnc(-c2cnc(OCCCOc3cc(OC(F)(F)F)ccc3Br)s2)n1 | 2 | 969 | 13700 | 91 | 770 | 81 | 1850 | 300 | 4200 | inhibition in vivo at 10 mg/kg (Mus musculus [17]): 91%; concentration at 3 h [18]: 18300 nM
8 | Cc1nc(OCCCOc2cc(F)ccc2Br)sc1-c1nnn(CC(=O)O)n1 | 22 | 20500 | – | 945 | – | – | – | – | – | –
9 | O=C(O)Cn1nnc(-c2cc(N3CCC(Oc4cc(F)ccc4Br)CC3)no2)n1 [MK-8245] | – | – | 2700 | – | 30 | 89 | 130 | 70 | 4900 | inhibition in vivo at 0.4 mg/kg (Mus musculus [21]): 49%; concentration at 3 h [22]: 1600 nM
